According to publication PMC5432128 (Environment international, 2017):
Converted amounts (≈) assume the structure as drawn. “And” between values parts separate entries of the source, which are not always exact repeats. Equal values may be shown once. Read-outs that look alike come from different tables or passages of the source.

Tests used:
[1] = cited from earlier work; for recovery of radioactivity in the urine: rats, ref Powles et al. 1992
α1β3γ2L GABAA receptors = α1β3γ2L GABAA receptors (Homo sapiens, UniProt P14867+P18507+P28472); format: cell-based; settings: for EC50: 25 μM GABA, -80 mV
α1β3γ2L GABAA receptors, sequence (P14867 28-456): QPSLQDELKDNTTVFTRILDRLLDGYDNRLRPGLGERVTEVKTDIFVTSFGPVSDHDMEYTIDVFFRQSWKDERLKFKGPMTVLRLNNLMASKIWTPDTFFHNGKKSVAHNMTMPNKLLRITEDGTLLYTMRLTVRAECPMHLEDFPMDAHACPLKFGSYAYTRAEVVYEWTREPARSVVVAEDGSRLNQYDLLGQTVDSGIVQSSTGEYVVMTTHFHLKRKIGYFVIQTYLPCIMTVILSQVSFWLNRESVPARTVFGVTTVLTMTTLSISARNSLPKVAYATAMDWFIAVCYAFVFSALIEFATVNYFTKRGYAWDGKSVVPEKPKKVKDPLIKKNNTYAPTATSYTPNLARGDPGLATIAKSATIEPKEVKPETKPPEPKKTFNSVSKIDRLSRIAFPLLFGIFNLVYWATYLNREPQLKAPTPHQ
α1β3γ2L GABAA receptors, sequence (P28472 26-473): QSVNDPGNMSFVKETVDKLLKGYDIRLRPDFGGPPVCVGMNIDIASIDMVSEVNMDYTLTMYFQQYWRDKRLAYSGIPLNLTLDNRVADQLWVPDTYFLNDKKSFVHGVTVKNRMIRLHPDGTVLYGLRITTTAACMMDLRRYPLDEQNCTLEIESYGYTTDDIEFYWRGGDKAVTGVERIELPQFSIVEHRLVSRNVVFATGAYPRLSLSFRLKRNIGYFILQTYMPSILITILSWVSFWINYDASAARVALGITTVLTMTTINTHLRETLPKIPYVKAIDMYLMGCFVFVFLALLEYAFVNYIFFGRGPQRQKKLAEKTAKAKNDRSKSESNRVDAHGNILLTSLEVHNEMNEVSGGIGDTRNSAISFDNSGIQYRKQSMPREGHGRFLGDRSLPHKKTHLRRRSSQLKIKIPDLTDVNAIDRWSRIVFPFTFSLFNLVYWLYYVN
α1β3γ2L GABAA receptors, sequence (P18507 40-475): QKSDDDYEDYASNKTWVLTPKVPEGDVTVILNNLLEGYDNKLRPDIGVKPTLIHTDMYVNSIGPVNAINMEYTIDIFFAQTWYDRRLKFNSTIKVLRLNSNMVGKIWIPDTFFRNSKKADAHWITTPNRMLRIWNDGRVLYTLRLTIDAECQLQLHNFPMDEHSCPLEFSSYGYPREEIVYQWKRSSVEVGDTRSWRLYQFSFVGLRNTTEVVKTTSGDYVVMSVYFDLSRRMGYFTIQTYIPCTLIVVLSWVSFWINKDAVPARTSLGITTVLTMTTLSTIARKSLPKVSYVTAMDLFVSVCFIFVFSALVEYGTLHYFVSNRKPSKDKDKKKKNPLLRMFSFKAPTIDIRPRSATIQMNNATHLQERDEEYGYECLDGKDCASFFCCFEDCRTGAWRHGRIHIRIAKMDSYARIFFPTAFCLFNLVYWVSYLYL

[2] = system: second instar larvae of S. frugiperda; assay: Insect bioassay, diet surface contamination method; format: in vivo; settings: for mortality / insecticidal activity: 2nd instar larvae, doses as high as 100 μg/mL (24-fold higher than fipronil LC50)
LC-MS/MS Method 1 = format: in vivo, rat; settings: for concentration at 2 weeks: Conc sulfone, LOQ 1.5 ng/mL
Procedure, shortened: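 Rats received fipronil in diet at 5 or 10 mg/kg daily, for 14 days or one day. Urine was hydrolysed overnight at 37°C with β-glucuronidase/sulfatase in methanol/ammonium acetate pH 5.5. Urine (40 μL) was spiked with CUDA internal standard and centrifugally filtered at 20,000 g. Analysis used UPLC on C18 at 40°C with a water/acetonitrile 0.1% acetic acid gradient at 0.4 mL/min and […] ESI tandem MS.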

LC/MS/MS Method 2 = format: in vivo; settings: EPA group, this study; for Conc sulfone, LOQ 10 ng/mL: rat urine; for concentration at 2 weeks: rat, urine, oral, Conc sulfone, LOQ 10 ng/mL
Procedure, shortened: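 Urine came from fipronil-treated rats dosed at 5 or 10 mg/kg, single or repeated daily. Urine (100 μL) was precipitated with cold acetonitrile and centrifuged at 12,500 ×g for 8 min. Supernatant was mixed 1:1 with 10 mM ammonium acetate. HPLC used a C18 column at 30°C with 0.2 mM ammonium acetate methanol/acetonitrile phases, a 50–90% B gradient and flow of 0.4 rising to 0.75 mL/min, then MS/MS.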

[3] = in certain conditions; ref Gunasekara et al. 2007; cited from earlier work
mice = settings: 4.5 mg/kg body weight (bw)/day for 13 weeks; ref Hamernik 1998; cited from earlier work
rats = settings: in particular females; low doses (3.4 mg/kg bw); ref Hamernik 1998; cited from earlier work
dogs = settings: diet, up to 3 mg/kg bw/day; ref Hamernik 1998; Woodward 2012; cited from earlier work
[4] = urine of fipronil-treated rats; ref McMahen et al. 2015; cited from earlier work
[5] = system: polyclonal antibodies 2268; assay: Fipronil immunoassay cross-reactivity, serum 2268; format: binding; settings: serum 2268, n=4; relative to fipronil
[6] = system: polyclonal antibodies 2265; assay: Fipronil immunoassay cross-reactivity, serum 2265; format: binding; settings: serum 2265, n=5; relative to fipronil
[7] = inhibitory effective concentration (EC50) on GABA-induced Cl- currents, pre-application at least 3 min, mean ± S.D.

In the case of `N#Cc1nn(-c2c(Cl)cc(C(F)(F)F)cc2Cl)c(N)c1[S+]([O-])C(F)(F)F` (stereo not drawn) [^14C-fipronil], the “recovery of radioactivity in the urine” value ([1]; repeated dosing over 14 days) is given as 14–16%, the “recovery of radioactivity in the urine” value ([1]; single dose at 4 mg/kg) is given as 5.6% and the “recovery of radioactivity in the urine” value ([1]; single high dose (150 mg/kg)) is given as 22–30%.

For `COC(=N)c1cc(N)n(-c2c(Cl)cc(C(F)(F)F)cc2Cl)n1` [fipronil desulfinyl imidate, methyl 5-amino-1-(2,6-dichloro-4-(trifluoromethyl)phenyl)-1H-pyrazole-3-carbimidate], the “activity on GABAA α1β3γ2L receptor currents (in words)” value (α1β3γ2L GABAA receptors) was “approximately as potent to fipronil”, the EC50 (α1β3γ2L GABAA receptors; [7]) was 2.78 nM and 2.8 nM and the “mortality / insecticidal activity” value [2] was “did not show any mortality”. The “mortality / insecticidal activity” value ([2]; listed as imidate derivative) was “did not show any insecticidal activity”.

For `N#Cc1nn(-c2c(Cl)cc(C(F)(F)F)cc2Cl)c(N)c1S(=O)(=O)C(F)(F)F` [fipronil sulfone], the “Conc sulfone, LOQ 1.5 ng/mL” value (LC-MS/MS Method 1; rat urine, fipronil 5 mg/kg repeated, Method 1) was 0.014 µg/mL, the “Conc sulfone, LOQ 1.5 ng/mL” value (LC-MS/MS Method 1; rat urine, fipronil 5 mg/kg repeated, Method 1, listed as sulfone) was 0.017 µg/mL and 0.014 µg/mL and the “detection in urine samples” value (LC-MS/MS Method 1; rat urine, samples 42, 81 and 82) was “detected only in samples obtained from animals treated with fipronil repeatedly”. The concentration at 2 weeks (LC-MS/MS Method 1; rat, urine, oral, 5 mg/kg, rat urine, fipronil 5 mg/kg repeated, Method 1) was 0.017 µg/mL, the concentration at 2 weeks (LC-MS/MS Method 1; rat, urine, oral, 10 mg/kg, rat urine, fipronil 10 mg/kg repeated, Method 1) was 0.019 µg/mL and the “concentration in urine samples” value (LC-MS/MS Method 1; rats treated with fipronil, over all dose groups (abstract)) was “around 20 ng/mL”. For the same compound, the “Conc sulfone, LOQ 10 ng/mL” value (LC/MS/MS Method 2; fipronil 5 mg/kg repeated) was 0.024 µg/mL, the “Conc sulfone, LOQ 10 ng/mL” value (LC/MS/MS Method 2; fipronil 5 mg/kg single) was < 0.01 µg/mL and the “Conc sulfone, LOQ 10 ng/mL” value (LC/MS/MS Method 2; fipronil 10 mg/kg single) was < 0.01 µg/mL. For the same compound, the concentration at 2 weeks (LC/MS/MS Method 2; 5 mg/kg, fipronil 5 mg/kg repeated) was 0.026 µg/mL, the concentration at 2 weeks (LC/MS/MS Method 2; 10 mg/kg, fipronil 10 mg/kg repeated) was 0.023 µg/mL and the “share among urinary metabolites” value ([1]; deconjugated and original rat urine, ref Powles et al. (1992)) was “minor constituent”.

For `N#Cc1nn(-c2c(Cl)cc(C(F)(F)F)cc2Cl)c(N)c1[S+]([O-])C(F)(F)F` (stereo not drawn) [fipronil], the EC50 (α1β3γ2L GABAA receptors; [7]) is listed as 1.15 nM and 1.2 nM, the “half-life (t1/2) in the environment” value [3] is listed as “over 100 days” and the bodyweight gain (mice) is listed as “reduced bodyweight gains”. The liver weight (rats) was “significant increase in liver weight”, the “other signs of toxicity observed” value (dogs) was “convulsions, head nodding and muscles twitching” and the “weight gain and neurological effects” value (dogs) was “did not experience abnormal weight gain or severe neurological effects”. For the same compound, the LC50 ([2]; Spodoptera frugiperda) was 4.1 mg/L (≈ 9.38 µM), the mortality at 100 µg/mL ([2]; Spodoptera frugiperda, 12 h) was 100% and the mortality at 50 µg/mL ([2]; Spodoptera frugiperda, 48 h) was 100%. For the same compound, the “free fipronil in urine samples” value [4] was “no detectable amount”.

For `N#Cc1nn(-c2c(Cl)cc(C(F)(F)F)cc2Cl)c(N)c1O` [hydroxy-fipronil, 5-Amino-1-(2,6-dichloro-4-(trifluoromethyl)phenyl)-4-hydroxy-1H-pyrazole-3-carbonitrile], the “activity on GABAA α1β3γ2L receptor currents (in words)” value (α1β3γ2L GABAA receptors) was “did not have a significant inhibitory effect”, the EC50 (α1β3γ2L GABAA receptors; inhibitory EC50 on GABA-induced Cl- currents) was ~1000 nM and the EC50 (α1β3γ2L GABAA receptors; [7]) was 1000 ± 341 nM. The “fold higher concentrations to elicit similar current inhibition” value (α1β3γ2L GABAA receptors; relative to fipronil and fipronil desulfinyl imidate) was ≤ 1000 fold, the “Conc FipOH, LOQ 0.4 ng/mL” value (LC-MS/MS Method 1; rat urine, fipronil 5 mg/kg single, Method 1, listed as FipOH) was 0.023 µg/mL and 0.024 µg/mL and the “Conc FipOH, LOQ 0.4 ng/mL” value (LC-MS/MS Method 1; rat urine, fipronil 10 mg/kg single, Method 1) was 0.014 µg/mL. The “difference in metabolite concentration, two weeks treatment vs single treatment” value (LC-MS/MS Method 1; rat urine, same doses 5 or 10 mg/kg) was 80 to 700 times, the “concentration detected in the samples before and after enzymatic hydrolysis” value (LC-MS/MS Method 1; rat urine, β-glucuronidase/sulfatase, table S4) was “did not change significantly” and the concentration at 14 days (LC-MS/MS Method 1; rat, urine, oral, 10 mg/kg, Conc FipOH, LOQ 0.4 ng/mL, rat urine, fipronil 10 mg/kg repeated (14 days), Method 1) was 10.2 µg/mL. For the same compound, the “concentration in the urine” value (LC-MS/MS Method 1; rats, single fipronil dose of 5 or 10 mg/kg) was “about 20 ng/mL”, the “Cross-reactivity (CR)” value [5] was 0.7% and the “Cross-reactivity (CR)” value [6] was 3.2%. For the same compound, the “mortality / insecticidal activity” value [2] was “did not show any mortality”.
